EBI2 antag: EBI2 receptor antagonists, beta-arrestin recruitment, primary screen, cell-based, luminescence, 7a,25-OHC stimulation, uHTS; G-protein coupled receptor 183 (Homo sapiens), P32249; 7a,25-OHC stimulated; inhibition, % at 5 µM; actives 0.81% (n = 360,000); AID 651636, 2012; in the data active means inhibition above about 38%;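 further: enzyme fragment complementation signal reports receptor beta-arrestin coupling in cells; 0% = agonist plus DMSO wells and 100% = wells without agonist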
CCR6 antag: CCR6 receptor antagonists, primary screen, cell-based, CHO-K1, luminescence, beta-arrestin, uHTS; CHO-K1 CCR6 PathHunter beta-arrestin, CCL20-stimulated; inhibition, % at 20 µM; actives 0.49% (n = 340,000); AID 493098, 2011;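 active means compounds whose inhibition of the agonist-driven luminescence signal at 20 µM reaches about 50%, limit read from the data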;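 further: cells stimulated with CCL20 at 14 nM final; plate controls were DMSO with CCL20 for no effect and DMSO without agonist for full effect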
APJ antagonist: antagonists of human apelin receptor APJ, primary screen, CHO-K1 cells, beta-arrestin complementation, luminescence | P35414 | inhibition, % at 20 µM | actives 0.32% (n = 330,000);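 active means inhibition above about 40% at 20 µM, limit read from the data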;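 further: cells challenged with 10 nM apelin-13 agonist together with compound; plate controls were apelin-13 plus DMSO wells for no effect and DMSO wells lacking apelin-13 for full effect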
Target sequence (P35414 whole entry, looked up): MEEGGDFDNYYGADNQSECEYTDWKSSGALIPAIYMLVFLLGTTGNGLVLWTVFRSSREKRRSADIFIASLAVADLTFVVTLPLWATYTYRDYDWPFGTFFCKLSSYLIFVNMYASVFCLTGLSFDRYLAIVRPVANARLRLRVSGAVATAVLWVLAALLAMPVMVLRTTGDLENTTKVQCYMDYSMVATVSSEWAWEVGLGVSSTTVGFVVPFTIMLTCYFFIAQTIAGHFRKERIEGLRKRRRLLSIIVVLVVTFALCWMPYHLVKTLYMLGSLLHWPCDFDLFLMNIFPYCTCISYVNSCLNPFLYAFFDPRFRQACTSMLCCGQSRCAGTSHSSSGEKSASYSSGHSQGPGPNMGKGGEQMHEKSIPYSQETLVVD
APJ agonist: agonists of human apelin receptor APJ, primary screen, CHO-K1 cells, PathHunter beta-arrestin, luminescence. P35414. 0% DMSO wells, 100% apelin. activation, % at 20 µM. actives 0.11% (n = 330,000). AID 2520, 2010;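 active means activation more than six SD over the plate average, tested at 20 µM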;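 further: 0% = DMSO alone and 100% = apelin-13 at 10 nM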
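Test system: CHO-K1 APJ beta-arrestin complementation cell line. Amount: cell density 1000 per well. Controls: DMSO negative, 10 nM Apelin-13 positive. Signal: luminescent beta-gal fragment complementation, chemiluminescent substrate. Read-out basis: agonist-driven arrestin binding to APJ. Timing: compound stimulation 90 min at 25 °C, detection 60 min.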
CXCR6 block: CXCR6 receptor inhibitors, primary screen, cell-based, beta-arrestin, luminescence, CHO-K1 PathHunter, 1536-well. C-X-C chemokine receptor type 6 (Homo sapiens), O00574. actives 0.36% (n = 360,000). AID 602244, 2012. inhibition, % at 20 µM; in the data active means inhibition above about 34%, passing the limit was not always enough;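 further: antagonist mode with CXCL16 agonist at 10 nM final; 0% = 10 nM CXCL16 with DMSO and 100% = unstimulated wells without agonist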
hiPSC survival: enhancers of single-cell hiPSC survival, primary screen, ATPlite luminescence; 100% = ROCK inhibitor wells, 0% = DMSO; survival enhancement, % at 20 µM; actives 0.044% (n = 360,000); in the data active means survival enhancement above about 18%;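 further: cells exposed to compounds for 16 hours before the ATP read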
APJ ag confirm: agonists of human apelin receptor APJ, confirmation, cell-based, single concentration, CHO-K1, beta-arrestin, luminescence. shares compounds with APJ agonist. AID 2764, 2010. actives 10% (n = 310). activation, % at 20 µM. CHO-K1 APJ PathHunter beta-arrestin;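 active means activation above 40%, taking the highest of four retests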;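 further: plate controls were DMSO wells for no effect and apelin-13 at 10 nM for full effect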
* hit, by the source's call; . = no result shown. Shown are actives, neighbours in structure and some others; about 1.5% of the full set was active somewhere.

SMILES | EBI2 antag | CCR6 antag | APJ antagonist | APJ agonist | CXCR6 block | hiPSC survival | APJ ag confirm
CCN(CC)CCNC(=O)c1cc(-c2cccnc2)nc2ccc(S(=O)(=O)N3CCC(C)CC3)cc12 | -4 | 12 | -21 | 52* | 0 | 0 | 13
CC(C)(C)c1cnnn1-c1ccc(C=O)cc1 | -7 | -12 | 7 | -1 | -8 | -2 | .
COC(=O)c1ccc(-c2cc(CC3(C(=O)OC)CCN(C(=O)OC(C)(C)C)CC3)on2)cc1 | -13 | -10 | -26 | 36* | -31 | -1 | 20
Fc1ccc2[nH]c3c(N4CCN(c5ccccc5)CC4)ncnc3c2c1 | -6 | -3 | -10 | 14* | 1 | 2 | 26
COc1ccc(OCC(=O)N2CCc3ccccc3C2)cc1 | 10 | -1 | -10 | -1 | 1 | 0 | .
Cc1ccc(NC(=O)CSc2ccccc2NC(=O)c2cccc(Cl)c2)cc1Cl | -6 | -1 | -26 | 14* | -13 | 2 | 11
O=C(OCC(=O)N1CCCC1=O)c1cc2ccccc2o1 | -8 | -2 | -4 | 16* | -3 | 0 | 14
COc1cc2c(cc1NC(=O)c1cccc([N+](=O)[O-])c1)oc1ccccc12 | -31 | 7 | -15 | 42* | -1 | 3 | 53*
COc1cc2nc(N3CCN(c4cc(C)ccc4C)CC3)nc(N)c2cc1OC | 16 | -5 | -26 | 20* | -23 | 0 | 34
Cc1ccc(S(=O)(=O)N2CCN(C(=O)COC(=O)COc3ccc(Br)cc3)CC2)c(C)c1 | -10 | -10 | . | . | 5 | -1 | .
Cc1ccc(Oc2nnc(-c3ccccc3)cc2C#N)cc1 | -4 | -14 | 10 | 22* | 0 | -1 | 21
Cc1nn(Cc2ccccc2)c(C)c1NC(=O)CSc1nc2sc3c(c2c(=O)n1C)CCC3 | . | -102 | -73 | 29* | . | . | 40*
CCCCN(C(=O)C1CSC2(C)CCC(=O)N12)c1c(N)n(CC(C)C)c(=O)[nH]c1=O (stereo not drawn) | -12 | -2 | 15 | -4 | -4 | 0 | .
O=C(O)c1ccc(N2C(=O)c3ccccc3C2=O)cc1[N+](=O)[O-] | -8 | . | . | . | -8 | 2 | .
O=C(O)c1cc(S(=O)(=O)NCCCN2CCCC2=O)ccc1Cl | -4 | 4 | 1 | -2 | -3 | 5 | .
COc1ccc(-c2[nH]n(-c3ccc([N+](=O)[O-])cc3)c(=O)c2C=NCc2ccc(F)cc2)cc1 | 14 | 8 | -18 | -3 | -4 | 2 | .
O=C1NC(=O)/C(=C/c2cccc([N+](=O)[O-])c2)N1 | 0 | 12 | 0 | -4 | 15 | 1 | .
CCCSc1nc(O)c(C2OC(=O)c3c2ccc(OC)c3OC)c(=O)n1-c1ccccc1 (stereo not drawn) | 6 | 10 | 10 | 23* | 6 | 1 | 39
Cc1ccc(-n2ncc3c(N4CCN(c5ccccc5)CC4)ncnc32)c(C)c1 | -19 | -13 | -29 | 17* | -5 | -3 | 40*
COc1ccc2[nH]c3c(c2c1)CCN1C(=O)N([C@@H](C)C(=O)NC2CCN(Cc4ccccc4)CC2)C(=O)[C@]31C | -5 | 8 | 8 | 18* | -5 | 2 | 38
Cn1c(N2CCOCC2)c(/C=N/OC(=O)c2ccc(F)cc2)c2ccccc21 | 0 | 1 | -48 | 17* | -6 | 0 | 39
CC1(OC(=O)C2CCCC2)C(=O)C=C2C=C(c3ccsc3)N(C3CCCC3)C=C2C1=O (stereo not drawn) | -19 | 11 | -77 | 104* | -2 | 0 | 12
NC(=O)OCC(O)COc1ccc(Cl)cc1 (stereo not drawn) | 4 | 14 | -5 | 10 | -1 | 0 | .
CCn1c2ccccc2c2nnc(SCc3ccccc3)nc21 | 8 | 22 | 3 | -4 | 8 | 1 | .
